Data taken from publication PMC12531995 (RSC Advances, 2025).
Marks after values point to notes of the source that are not given here.

Tests used:
[1] = system: carrageenan-induced paw edema in rats; settings: cited from earlier work
[2] = system: PTZ-induced seizures in mice; test: Pentylenetetrazol; type: in vivo; settings: Mus musculus, po, 24 h, read-out: 24 h mortality
How it was run: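 Mice were randomised into ten groups of ten. Animals were dosed orally, with 0.5% carboxymethyl cellulose as the negative-control vehicle. Seizures were then induced by intraperitoneal pentylenetetrazol at a convulsive dose of 85 mg kg−1.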

[3] = system: pilocarpine-induced seizures in mice; test: Pilocarpine-induced seizure; type: in vivo
How it was run: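 Male mice, n = 10 per group. Vehicle (0.5% CMC) or test compound (20 mg kg−1) given orally 30 min before pilocarpine (300 mg kg−1, i.p.) to induce status epilepticus. Valproic acid reference was 300 mg kg−1 orally, 30 min prior. Non-epileptic controls got vehicle only. Scored latency to forelimb clonus (stage 3), severity at 30, 60, 90 and 120 min, and 24 h survival. Mean ± SD.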

| Structure (SMILES) | Paw thickness difference, 1st hour ([1]; 1st hour post-carrageenan, oral, mean ± SD, n = 6) [mm] | Percentage of inhibition of paw thickness, 1st hour ([1]; 1st hour, vs carrageenan group) [%] | Paw thickness difference, 2nd hour ([1]; 2nd hour post-carrageenan, oral, mean ± SD, n = 6) [mm] | Percentage of inhibition of paw thickness, 2nd hour ([1]; 2nd hour, vs carrageenan group) [%] | Paw thickness difference, 3rd hour ([1]; 3rd hour post-carrageenan, oral, mean ± SD, n = 6) [mm] | Percentage of inhibition of paw thickness, 3rd hour ([1]; 3rd hour, vs carrageenan group) [%] | Paw thickness difference, 4th hour ([1]; 4th hour post-carrageenan, oral, mean ± SD, n = 6) [mm] | Percentage of inhibition of paw thickness, 4th hour ([1]; 4th hour, vs carrageenan group) [%] | Paw thickness difference, 5th hour ([1]; 5th hour post-carrageenan, oral, mean ± SD, n = 6) [mm] | Percentage of inhibition of paw thickness, 5th hour ([1]; 5th hour, vs carrageenan group) [%] | weight gain (paw) ([1]; 5 hour mark) [%] | Paw weight increase ([1]; right vs left paw, mean ± SD, n = 6) | mortality at 20 mg/kg [2] [%] | 24 h Survival ([3]; compounds 20 mg kg^−1, valproic acid 300 mg kg^−1 orally, mice n = 10) [%] | Onset (latency to forelimb clonus, stage 3) ([3]; mice n = 10, compounds 20 mg kg^−1 orally, valproic acid 300 mg kg^−1 orally, 30 minutes before pilocarpine 300 mg kg^−1 i.p., mean ± SD) | Reduction of final seizure severity ([3]; vs pilocarpine group, 120 min) [%] |
| --- | --- | --- | --- | --- | --- | --- | --- | --- | --- | --- | --- | --- | --- | --- | --- | --- |
| Cc1ccc(-c2cc(C(F)(F)F)nn2-c2ccc(S(N)(=O)=O)cc2)cc1 [Celecoxib] | 1.4 ± 0.38 | 29.31 | 2.36 ± 0.51 | 28.34 | 2.83 ± 0.43 | 33 | 3.01 ± 0.57 | 40.39 | 3.10 ± 0.23 | 41.65 | 68.15 | 29.95 ± 2.20^ab % |  |  |  |  |
| CCCC(CCC)C(=O)O [Valproic acid (VI), valproic acid] |  |  |  |  |  |  |  |  |  |  |  |  | 30 | 60 | 10.65 ± 0.52^a mins | 60 |
